# APJ antag: antagonists of human apelin receptor APJ, primary screen, CHO-K1 cells, beta-arrestin complementation, luminescence | P35414 | inhibition, % at 20 µM | hit rate 0.32% among 330,000 | AID 2521, 2010;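 active = inhibition above about 40% at 20 µM, limit read from the data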;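 note: cells challenged with 10 nM apelin-13 agonist together with compound; plate controls were apelin-13 plus DMSO wells for no effect and DMSO wells lacking apelin-13 for full effect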
# HTR2A ag: mouse Htr2a agonists via beta-arrestin recruitment, primary screen, cell-based, luminescence | 5-hydroxytryptamine receptor 2A (Mus musculus), P35363 | CHO-K1 mHTR2A beta-arrestin complementation; percent of 30 µM serotonin response | activation, % at 7.6 µM | hit rate 0.66% among 360,000 | AID 624169, 2012;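 active = activation above a run cutoff, the mean activation of all tested compounds plus 3 SD, cut at about 14% in these data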;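 note: 0% = plate median of compound wells and 100% = 30 µM serotonin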
# APJ ag: agonists of human apelin receptor APJ, primary screen, CHO-K1 cells, PathHunter beta-arrestin, luminescence. P35414. 0% DMSO wells, 100% apelin. activation, % at 20 µM. hit rate 0.11% among 330,000. AID 2520, 2010;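 active = activation more than six SD over the plate average, tested at 20 µM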;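 note: 0% = DMSO alone and 100% = apelin-13 at 10 nM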
#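 assay system = CHO-K1 APJ beta-arrestin complementation cell line | input = cell density 1000 per well | dosing = compound 20 µM once, DMSO 1% | timing = compound 90 min 25 °C, reagent 1 h | measured by = luminescence from split beta-galactosidase complementation, Galacton Star/Emerald II substrate | read-out basis = APJ agonist activity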
# CCR6 antagonist: CCR6 receptor antagonists, primary screen, cell-based, CHO-K1, luminescence, beta-arrestin, uHTS; CHO-K1 CCR6 PathHunter beta-arrestin, CCL20-stimulated; C-C chemokine receptor type 6 (Homo sapiens), P51684; hit rate 0.49% among 340,000; inhibition, % at 20 µM;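 active = compounds whose inhibition of the agonist-driven luminescence signal at 20 µM reaches about 50%, limit read from the data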;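 note: cells stimulated with CCL20 at 14 nM final; plate controls were DMSO with CCL20 for no effect and DMSO without agonist for full effect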
# Target sequence (P51684 whole entry, looked up): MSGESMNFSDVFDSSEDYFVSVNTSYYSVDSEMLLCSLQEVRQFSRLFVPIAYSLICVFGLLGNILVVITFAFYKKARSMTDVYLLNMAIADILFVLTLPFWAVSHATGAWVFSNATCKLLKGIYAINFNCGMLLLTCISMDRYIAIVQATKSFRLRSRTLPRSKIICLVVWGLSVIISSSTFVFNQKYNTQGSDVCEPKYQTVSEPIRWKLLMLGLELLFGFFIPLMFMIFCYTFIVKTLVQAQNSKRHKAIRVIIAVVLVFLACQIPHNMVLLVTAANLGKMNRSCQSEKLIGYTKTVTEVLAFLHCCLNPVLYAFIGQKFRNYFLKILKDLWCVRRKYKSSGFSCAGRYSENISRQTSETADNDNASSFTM
# EBI2 antag: EBI2 receptor antagonists, beta-arrestin recruitment, primary screen, cell-based, luminescence, 7a,25-OHC stimulation, uHTS; AID 651636, 2012; hit rate 0.81% among 360,000; inhibition, % at 5 µM; G-protein coupled receptor 183 (Homo sapiens), P32249; 7a,25-OHC stimulated; in the data active = inhibition above about 38%;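 note: enzyme fragment complementation signal reports receptor beta-arrestin coupling in cells; 0% = agonist plus DMSO wells and 100% = wells without agonist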
# CXCR6 block: CXCR6 receptor inhibitors, primary screen, cell-based, beta-arrestin, luminescence, CHO-K1 PathHunter, 1536-well; C-X-C chemokine receptor type 6 (Homo sapiens), O00574; inhibition, % at 20 µM; hit rate 0.36% among 360,000; AID 602244, 2012; in the data active = inhibition above about 34%, passing the limit was not always enough;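 note: antagonist mode with CXCL16 agonist at 10 nM final; 0% = 10 nM CXCL16 with DMSO and 100% = unstimulated wells without agonist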
# APJ antag confirm: APJ antagonists blocking beta-arrestin recruitment, confirmation, cell-based, luminescence, single concentration, uHTS hits; antagonist mode; shares compounds with APJ antag; hit rate 66% among 950; inhibition, % at 20 µM; in the data active = inhibition above about 50%
# Numbers without * were called inactive; nt = no result shown. Hits are enriched below; roughly 2.1% of the tested compounds scored in any of these assays.
SMILES,APJ antag,HTR2A ag,APJ ag,CCR6 antagonist,EBI2 antag,CXCR6 block,APJ antag confirm
O=c1c2ccccc2ncn1CCOCCOc1ccc([N+](=O)[O-])cc1,13,-8,-2,1,-9,5,nt
O=C(Nc1ccccc1C(=O)NCc1ccccc1)c1ccco1,-1,-2,-1,6,13,0,nt
COc1cc(O)c2c(c1)COC2=O,44*,-1,2,-15,-4,6,25
COc1cc(/C=N/NC(=O)c2ccc(NC(=O)C3CCCCC3)cc2)ccc1O,48*,3,-1,-2,0,-21,6
Cc1cccc(C(=O)Nc2ccc(C(=O)/C=C/c3ccncc3)cc2)c1,41*,-4,2,41,41,59*,77*
NS(=O)(=O)c1ccc(N2N=C(c3ccccc3)CC2c2ccccc2Br)cc1 (stereo unspecified),nt,-5,nt,21,10,-5,nt
CN(C(=O)COc1ccccc1)c1nc(-c2ccc(F)cc2)cs1,15,1,0,-3,1,-10,nt
Cc1nn(-c2nc3ccccc3[nH]2)c(=O)c2ccccc12,nt,3,nt,3,2,7,nt
COc1ccc([C@H]2CC(=O)C=C(c3ccc(C)cc3)C2)cc1OC,1,7,-4,6,23,-14,nt
Cc1ccc(S(=O)(=O)NC(=O)Nc2ncc3c(n2)CC(c2ccco2)CC3=O)cc1 (stereo unspecified),3,7,0,0,3,0,nt
CCCCn1c(NC(=O)c2ccc(Br)o2)c(S(=O)(=O)c2ccccc2)c2nc3ccccc3nc21,55*,4,-10,12,13,10,-11
CN(C)c1ccc2nc3c(=O)[nH]c(=O)nc-3n(CC(O)C(O)C(O)CO)c2c1 (stereo unspecified),70*,-4,-9,33,5,28,70*
C=CCn1c(=O)c2c(nc3n2CCCN3Cc2ccccc2)n(C)c1=O,20,7,-9,21,-2,9,nt
CCOC(=O)Cc1nnc(NC(=O)CSc2nncn2C)s1,7,-2,2,1,0,0,nt
O=C(OCC(=O)c1ccc[nH]1)c1ccccc1,6,3,-4,2,-2,-2,nt
O=C1N/C(=N\S(=O)(=O)Cc2ccccc2)S/C1=C/c1cc([N+](=O)[O-])ccc1O,41*,-5,-4,31,10,13,55*
Cc1ccc(-c2cc(-c3ccccc3)nc(NN)n2)cc1,78*,-11,-15,64*,11,29,140*
CCn1nc(C(=O)Nc2ccccc2C)c(Cl)c1Cl,3,2,-1,7,-4,-6,nt
CCOC(=O)C1=C2NC(=O)c3ccccc3N2C(=O)C1,53*,1,-2,69*,10,16,134*
COc1ccc2c(c1)[C@H]1[C@H](CO2)[C@H](c2ccccc2)[C@]2(C)C(=O)N[C@@H](C)C(=O)N12,42*,nt,-9,nt,nt,nt,47
COc1ccccc1C1=NOC(COC(=O)c2ccc3ccccc3n2)C1 (stereo unspecified),9,-4,-4,2,-3,3,nt
CCCC(=O)N1CCN(Cc2ccc3c(c2)OCO3)CC1,-5,8,-2,6,4,-3,nt
CCc1nnc(NC(=O)c2cc(S(=O)(=O)N3CCOCC3)ccc2N2CCCCC2)s1,nt,4,nt,6,0,-5,nt
Cc1cccc(N=C2C(=O)Nc3c(Cl)cccc32)c1,63*,-1,-16,65*,17,30,136*
CCC[C@@H](CN1CCC[C@H]1CN1C(N)=NC[C@H]1CC(C)C)N1C[C@@H](Cc2ccccc2)N(CCc2ccc(Cl)c(Cl)c2)C1=N,42*,-2,5,17,-5,6,57*
SMILES,APJ antag,HTR2A ag,APJ ag,CCR6 antagonist,EBI2 antag,CXCR6 block,APJ antag confirm
CCOc1cc(/C=C2\CN(CC)C/C(=C\c3ccc(O)c(OCC)c3)C2=O)ccc1O,48*,-9,-9,46,-3,24,101*
Cc1[nH]n(C(N)=S)c(=O)c1N=Nc1ccc([N+](=O)[O-])cc1Cl,51*,2,-6,60*,17,42*,80*
O=c1[nH]c(CN2CCN(c3ncccn3)CC2)nc2c(Br)cc(Br)cc12,-3,-1,-5,7,3,5,nt
NC(=O)C1(NC(=O)[C@@H]2CC3(CC(c4cccc(NC(=O)[C@@H]5CCC(=O)N5)c4)=NO3)CN2C(=O)Cc2ccc(Cl)cc2)CC1 (stereo partly specified),15,-1,-3,-7,3,-2,nt
CC(C)Cn1c(=O)c2sccc2n2c(CCCC(=O)N3CCC(N4CCCCC4)CC3)nnc12,-6,1,-1,7,-10,4,nt
CCOC(=O)C1CCN(C(=O)COc2cccc(C)c2)CC1,-19,3,-6,9,11,2,nt
O=C(O)c1ccccc1N=Nc1c(O)[nH]c2ccc([N+](=O)[O-])cc12,42*,-6,-4,39,11,28,53*
O=C(Cc1ccccc1)NCC(=O)OCC(=O)c1cccc([N+](=O)[O-])c1,46*,-2,-7,53*,14,22,68*
CCOc1ccc(C2C(C(N)=O)=C(C)Nc3ncnn32)cc1OC (stereo unspecified),-12,7,0,9,-6,-1,nt
COc1ccc(CN2C(=O)C(C)Nc3ncnc(N4CCN(c5ccccc5)CC4)c32)cc1 (stereo unspecified),68*,-21,-12,80*,33,68*,115*
CCN(Cc1ccccc1)C(=O)c1cccnc1,3,8,0,-1,-11,0,nt
Cc1ccc(NS(=O)(=O)c2ccc(NC(=O)N3CCCCC3)cc2)cc1,-21,3,1,-6,-3,-7,nt
Cc1cccc(C)c1OCC(=O)Nc1ccc(NC(=O)c2ccco2)cc1,-12,-2,5,-5,2,-7,nt
COCCN(Cc1ccccc1)P(=O)(O)c1ccccc1OCC(=O)O,-8,1,-3,-3,-1,-5,nt

# Screens deposited in PubChem by several laboratories.
